Usually EC50 stands for the concentration that produces a half-maximal response.

The subject of one data set is Glioblastoma D54 cells. As to the kind of experiment: Cell viability. The following applies: D54, 24 h, increasing concentrations. The data set is classed as cell-based, human. The method in brief: (§1)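 Cells plated at 10 000 per well and exposed to increasing concentrations of test compound for 24 h. HMEC were cultured per supplier guidance. Viability was read with the ApoTox-Glo viability reagent by fluorescence at 400 nm Ex/505 nm Em. Three replicates; error bars are standard deviation.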

Data set [1] has as its system normal human mammary epithelial HMEC cells. As to the kind of experiment: Cell viability. It is filed as cell-based. The following applies: 24 h. The method in brief:
as §1

Data set [2] is described as follows: Parallel Artificial Membrane Permeability Assay. It is filed as in vitro ADME. The settings on record: pH 5.0 and 6.8, room temperature, ∼4 h; data not shown. Put shortly: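 Test compounds were made up as 10 mM DMSO stocks and filtered (0.2 μm). The assay used stirred PAMPA plates with GIT-0 lipid and an acceptor sink buffer. After permeation, UV spectra from 245 to 498 nm gave relative compound concentrations in the donor and acceptor compartments, from which effective permeability was derived.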

In the next data set the target is T1, hnRNP A18 (Homo sapiens, UniProt Q14011).
T1 sequence (Q14011 1-172): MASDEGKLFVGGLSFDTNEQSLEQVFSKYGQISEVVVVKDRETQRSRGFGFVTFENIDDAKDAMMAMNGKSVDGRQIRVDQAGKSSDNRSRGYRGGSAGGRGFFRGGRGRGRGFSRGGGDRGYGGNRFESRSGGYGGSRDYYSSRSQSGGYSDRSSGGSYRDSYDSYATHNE
As to the kind of experiment: Cellular thermal shift assay. The following applies: read-out: EC50, hnRNP A18 protection from melting; LOX-IM-VI cells over expressing GFP-hnRNP A18; 3 h; 57°C. The data set is classed as cell-based.

Data set [3] has as its system colorectal carcinoma RKO cells. As to the kind of experiment: Cell viability. It is filed as cell-based, human. The settings on record: 24 h, increasing concentrations. The method in brief: as §1
Data set [4] has as its system pancreatic cancer MiaPaca cells. As to the kind of experiment: Cell viability. It is filed as cell-based, human. The settings on record: 24 h, increasing concentrations. Put shortly:
as §1

Data set [5] has as its target hnRNP A18 RNA Recognition Motif (RRM) (Homo sapiens, UniProt Q14011). As to the kind of experiment: NMR 1H,15N-HSQC chemical shift perturbation. It is filed as binding. The settings on record: 15N-labeled hnRNP A18 RRM. The method in brief: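 Construct: human hnRNP A18 RRM (residues 1–92), expressed in E. coli BL21(DE3) as a His6-GB1 fusion in M9 medium with 15N-ammonium chloride, induced with 1 mM IPTG for 16 h at 18°C. Purified by denaturing Ni affinity with on-column refolding, then TEV cleavage.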

Data set [6] addresses T2, His-hnRNP A18 (Homo sapiens, UniProt Q14011).
T2 sequence (Q14011 1-172): T1 sequence (Q14011 1-172)
As to the kind of experiment: RNA band shift. The data set is classed as binding. The settings on record: biotinylated hnRNP A18 RNA consensus motif 1. Put shortly:
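Recombinant full-length human His-hnRNP A18 was expressed in bacteria grown at 30°C. Protein (1 μg) was preincubated 10 min with or without increasing concentrations of test compound. Biotinylated hnRNP A18 motif 1 RNA (51 nt) was then added for 10 min at room temperature. Complexes were resolved on native polyacrylamide gels, transferred to nylon and detected by chemiluminescence with streptavidin-HRP.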

In the next data set the target is T3, GST-hnRNP A18 (UniProt Q14011 1-172).
T3 sequence: T1 sequence (Q14011 1-172)
As to the kind of experiment: fluorescence anisotropy. In general terms: Polarisation of emitted light reports the rotation of a fluorescent probe.

For data set [7], the target named is T4, His-hnRNP A18 (human, UniProt Q14011 1-172).
T4 sequence: T1 sequence (Q14011 1-172)
As to the kind of experiment: EMSA. (In EMSA bound probe runs differently from free probe, usually more slowly.)

With `Cc1sc(NC(=O)c2ccccc2)nc1OC(=O)c1ccccc1` [VITAS STK508411], the “cell viability (relative efficacy)” value (with Glioblastoma D54 cells; in [3]; in data set [4]) was “least effective” each time. Also, in data set [1], the “toxicity to normal cells” value was 20–40%. Further, the “effective permeability (Pe)” value in data set [2] is > 20 ×10⁻⁶ cm/s. Also, the half-maximal effective concentration (EC50) on hnRNP A18 was 23.8 µM. In addition, the “chemical shift perturbations of hnRNP A18 RRM (qualitative)” value in data set [5] is on record as “Chemical shift perturbations were observed”. Further, the “hnRNP A18 RNA binding activity / specificity by RNA band shift” value at His-hnRNP A18 [6] is listed as “specifically bound hnRNP A18”.

B1: hnRNP A18 motif 1 Fl (ssRNA)
RNA: GCAGAUCCAGGGUGGGAUUUUCUUGAGGAAGUUACAAAUAAGCUUGUUACA
As to B1, the binding result with GST-hnRNP A18 is “binds”.

B2: hnRNP A18 motif 1 Biotin (ssRNA)
RNA: B1 RNA
B2: in the data set with His-hnRNP A18 [7], the binding result is “binds”.
